According to ChEMBL document CHEMBL1125084, “Synthesis and evaluation of a series of aryl[e]fused pyrazolo[4,3-c]pyridines with potential anxiolytic activity” (J Med Chem, 1990):
Activity calls are given as the source filed them.

How the values were obtained:
[1] = target: GABA-A receptor; anion channel; assay: Displacement of [3H]flunitrazepam from GABA-A Benzodiazepine receptor of rat brain membranes; type: cell membranes, Membrane
How it was run: (§1)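 Well-washed, frozen rat whole brain membranes incubated with 0.5 nM [3H]flunitrazepam; nonspecific binding defined with 10 µM clonazepam. IC50 from log concentration vs percent inhibition curves, Ki via Cheng-Prusoff; triplicate determinations.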

Mus musculus [2] = assay: Percent of mice not grasping wire at a dose of 30 mg/Kg administered intraperitoneally in horizontal wire test; Inactive; type: functional, organism-based
Mus musculus [3] = assay: Percentage change in seizure threshold by anti-pentylenetetrazole test in mouse at a dose of 30 mg/Kg administered perorally; type: functional
Rattus norvegicus [4] = species on record: Rattus norvegicus; assay: Evaluated for shock induced suppression of drinking by rat vogel test and number of shocks taken were reported; type: functional
How it was run: (§2)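 Rats deprived of water, allowed 4 h drinking, then withdrawn overnight. On test day, free drinking for 30 s, then a mild footshock (0.225 mA, 0.5 s) for every 5 s of accumulated drinking in a 3 min session. Count of shocks taken recorded. Drug given ip to groups of 6-12 rats 30 min before testing; vehicle 1% methyl cellulose in 0.5% saline.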

Mus musculus [5] = assay: Percentage change in seizure threshold by anti-pentylenetetrazole test in mouse at a dose of 100 mg/Kg administered perorally; Inactive; type: functional, organism-based
Mus musculus [6] = assay: Percentage change in seizure threshold by pentylenetetrazole infusion method in mouse at a dose of 30 mg/Kg administered perorally; Inactive; type: functional, organism-based
Mus musculus [7] = assay: Percentage change in seizure threshold by anti-pentylenetetrazole test in mouse at a dose of 30 mg/Kg administered perorally; Inactive; type: functional, organism-based
Mus musculus [8] = assay: Percent of mice not grasping wire at a dose of 300 mg/Kg administered intraperitoneally in horizontal wire test; type: functional
Mus musculus [9] = assay: Effective dose required for the percentage change in seizure threshold by anti-pentylenetetrazole test in mouse when administered perorally; type: functional; details: po
How it was run: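 Male CD-1 mice (18-24 g), groups of 10, dosed orally 60 min before testing. Lightly restrained mice received PTZ (8 mg/mL) by tail-vein infusion at 0.5 mL/min. Time to tonic hindlimb extension was converted to a PTZ threshold dose (mg/kg). Effect was expressed as % change in seizure threshold versus controls, with a two-tailed Student's t test.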

Rattus norvegicus [10] = assay: Compound was administered at a dose of 10 mg/Kg intraperitoneally and was evaluated for shock induced suppression of drinking by rat vogel test and number of shocks taken were reported; type: functional; how it was run: as §2
[11] = test system: GABA-A receptor; anion channel; assay: Displacement of [3H]flunitrazepam from GABA-A Benzodiazepine receptor of rat brain membranes (insoluble); type: cell membranes, Membrane; how it was run: as §1
Mus musculus [12] = assay: Percentage change in seizure threshold by pentylenetetrazole infusion method in mouse at a dose of 30 mg/Kg administered perorally; type: functional
Rattus norvegicus [13] = assay: Compound was administered at a dose of 20 mg/Kg intraperitoneally and was evaluated for shock induced suppression of drinking by rat vogel test and number of shocks taken were reported; Inactive; type: functional, organism-based; how it was run: as §2
[14] = test system: GABA-A receptor; anion channel; assay: Displacement of [3H]flunitrazepam from GABA-A Benzodiazepine receptor of rat brain membranes (Insoluble); type: cell membranes, Membrane; how it was run: as §1
Mus musculus [15] = assay: Percentage change in seizure threshold by pentylenetetrazole infusion method in mouse at a dose of 100 mg/Kg administered perorally; type: functional
Mus musculus [16] = assay: Compound was evaluated for horizontal wire test and percent of mice not grasping wire, it was administered intraperitoneally; details: ip
Mus musculus [17] = assay: Compound was evaluated for horizontal wire test and percent of mice not grasping wire, it was administered perorally; details: po
Rattus norvegicus [18] = assay: Compound was administered at a dose of 2.5 mg/Kg intraperitoneally and was evaluated for shock induced suppression of drinking by rat vogel test and number of shocks taken were reported; type: functional
How it was run: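 Rats had water for a 4-h period, then water was withdrawn overnight. On test day, after 30 s of free drinking, a 0.225 mA footshock lasting 0.5 s was given for every 5 s of accumulated drinking in a 3-min session. Drug was given ip to groups of 6-12 rats 30 min before testing. Vehicle controls received 1% methyl cellulose in 0.5% saline. Read-out was the number of shocks taken.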

Mus musculus [19] = assay: Percent of mice not grasping wire at a dose of 30 mg/Kg administered intraperitoneally in horizontal wire test; type: functional

SMILES	Ki [1]	Activity (Mus musculus [2])	No. of shocks (Rattus norvegicus [4])	other results
Cn1ncc2c3c(ccc21)ncc1c(=O)n(-c2ccc(Cl)cc2)[nH]c13	0.0024 µM	inactive	13	Change (Mus musculus [3]): 37%
O=c1c2cnc3ccsc3c2[nH]n1-c1ccc(Cl)cc1	0.00046 µM	inactive	14	Change (Mus musculus [5]): inactive
Cn1c2c(cnc3ccsc32)c(=O)n1-c1ccc(Cl)cc1	2.6 µM	–	8.6	Change (Mus musculus [6]): inactive
Cn1cc2c(ccc3ncc4c(=O)n(-c5ccc(Cl)cc5)[nH]c4c32)n1	0.00046 µM	inactive	5.7	Change (Mus musculus [7]): inactive
O=c1c2cnc3c4ccccc4sc3c2[nH]n1-c1ccc(Cl)cc1	0.81 µM	inactive	14.1	Change (Mus musculus [6]): inactive
O=C1C2C=Nc3ccccc3C2=NN1c1ccc(Cl)cc1 (centres undefined) [CGS-9896]	0.00035 µM	–	–	Activity (Mus musculus [8]): 30%; ED50 (Mus musculus [9]): 3.5 mg/kg; No. of shocks (Rattus norvegicus [10]): 12.7
Clc1ccc(-n2nc3c(cnc4ccsc43)c2Cl)cc1	–	–	13.7	Ki [11]: Insoluble; Change (Mus musculus [6]): inactive
CCc1cc2c(ncc3c(=O)n(-c4ccc(Cl)cc4)[nH]c32)s1	0.0018 µM	inactive	14.4	Change (Mus musculus [6]): inactive
O=c1c2c(-c3ccccc3)nc3ccsc3c2[nH]n1-c1ccc(Cl)cc1	> 1000 µM	–	6.7	Change (Mus musculus [12]): 18%
Cc1ccc2c(ncc3c(=O)n(-c4ccc(Cl)cc4)[nH]c32)n1	11 µM	–	–	Change (Mus musculus [5]): inactive; No. of shocks (Rattus norvegicus [13]): inactive
COc1c2cnc3ccsc3c2nn1-c1ccc(Cl)cc1	–	–	13.4	Change (Mus musculus [6]): inactive; Ki [14]: Insoluble
Cc1nc2ccsc2c2[nH]n(-c3ccc(Cl)cc3)c(=O)c12	1 µM	–	6.1	Change (Mus musculus [15]): 57%
Cn1ncc2cc3c(cc21)ncc1c(=O)n(-c2ccc(Cl)cc2)[nH]c13	0.014 µM	–	9	Change (Mus musculus [7]): inactive
Cn1ncc2ccc3ncc4c(=O)n(-c5ccc(Cl)cc5)[nH]c4c3c21	0.012 µM	inactive	13	Change (Mus musculus [7]): inactive
Cc1[nH]sc2ncc3c(=O)n(-c4ccc(Cl)cc4)nc3c12	0.099 µM	inactive	11.9	Change (Mus musculus [15]): 48%
Cn1cc2ccc3ncc4c(=O)n(-c5ccc(Cl)cc5)[nH]c4c3c2n1	0.00029 µM	inactive	7	–
Cn1cnc2c3c(ccc21)ncc1c(=O)n(-c2ccc(Cl)cc2)[nH]c13	0.0018 µM	inactive	12	–
Oc1c2cnc3cscc3c2nn1-c1ccc(Cl)cc1	0.00032 µM	inactive	17	Change (Mus musculus [3]): 47%
Cn1cc2c(=O)n(-c3ccc(Cl)cc3)nc-2c2sccc21	–	inactive	16.8	Change (Mus musculus [6]): inactive; Ki [14]: Insoluble
CN1C(=O)CN=C(c2ccccc2)c2cc(Cl)ccc21 [DIAZEPAM]	–	–	–	ED50 (Mus musculus [9]): 1.5 mg/kg; ED50 (Mus musculus [16]): 3.1 mg/kg; ED50 (Mus musculus [17]): 3.8 mg/kg; No. of shocks (Rattus norvegicus [18]): 21.2
Cn1c2ccccc2c2ncc3c(=O)n(-c4ccc(Cl)cc4)[nH]c3c21	–	–	10	Ki [11]: Insoluble; Activity (Mus musculus [19]): 25%
